# Screens as filed in PubChem.
# In the library only some 4.9% were active in any assay of this set; here they are far more common.
# FLuc inhib CS: counter-screen for luciferase assay inhibitors: firefly luciferase inhibition; P08659; ATPLite firefly luciferase biochemical luminescence, 10 min; inhibition, % at 10 µM; 200,000 compounds, 1.5% hits;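 active = inhibition above about 50% when tested at 10 µM, limit read from the data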
# Target sequence (P08659 whole entry, looked up): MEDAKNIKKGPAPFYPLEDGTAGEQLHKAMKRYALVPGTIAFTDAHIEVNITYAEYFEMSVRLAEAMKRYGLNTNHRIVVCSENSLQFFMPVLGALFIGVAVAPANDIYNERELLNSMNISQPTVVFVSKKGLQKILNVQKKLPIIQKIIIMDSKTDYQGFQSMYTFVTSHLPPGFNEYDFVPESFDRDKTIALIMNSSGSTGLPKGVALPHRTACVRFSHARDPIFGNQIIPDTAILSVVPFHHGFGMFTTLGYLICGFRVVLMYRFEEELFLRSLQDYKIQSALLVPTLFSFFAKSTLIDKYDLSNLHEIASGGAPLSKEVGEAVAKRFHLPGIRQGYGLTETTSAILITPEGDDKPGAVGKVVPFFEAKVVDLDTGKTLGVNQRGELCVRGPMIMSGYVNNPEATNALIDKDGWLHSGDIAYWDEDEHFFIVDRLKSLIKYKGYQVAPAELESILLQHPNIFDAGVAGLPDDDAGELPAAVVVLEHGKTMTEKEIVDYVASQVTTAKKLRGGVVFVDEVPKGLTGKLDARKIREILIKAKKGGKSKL
# STAT3 blocker: reduces IL-6 driven STAT3 reporter signal; U3A cells, IL-6 STAT3-luciferase reporter, luminescence; host cell line lacks STAT1; inhibition, % at 5.5 µM; 190,000 compounds, 0.89% hits;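 active = inhibition above the mean inhibition across all screened compounds plus 3 SD, cut at about 44% in these data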;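 also: 0% = DMSO only wells and 100% = 100 µM nifuroxazide control wells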
# FLuc act counter: firefly luciferase counter-screen for stimulation assays | 200,000 tested, under 10 active | ATPlite luciferase biochemical, luminescence, 10 min; 0 = ATP-free wells, 1 = DMSO control | AID 1027 | activation factor at 10 µM;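 active = luciferase activation factor, scaled between plate controls, of at least 2 with compound at 10 µM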
#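 Assay system: Luciferase/luciferin detection reagent, cell-free biochemical luciferase assay / Also added: ATP substrate / Schedule: 10 min at ambient temperature / Measured by: luminescence measurement of luciferase light output / Benchmarks: low control with PBS replacing ATP, high control enzyme plus ATP without compound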
# STAT1 activator: activators of IFN-gamma induced STAT1 signaling; NIH 3T3 STAT1-luciferase reporter, luminescence; 100% = IFN-gamma alone, no compound; activation (% of control), % at 5.5 µM; 200,000 compounds, 2.6% hits;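 active = activation above the screen-wide mean activation plus 3 SD, cut at about 130% in these data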;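 also: raw ratio to IFN-gamma control signal so 100% means no change and 0% no light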
# STAT1 inh: STAT1 signaling inhibition; NIH 3T3 STAT1-luciferase reporter, IFN-gamma, luminescence; inhibition, % at 5.5 µM; 200,000 compounds, 0.35% hits;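 active = inhibition above a set limit, the mean inhibition across all tested compounds plus 3 SD, cut at about 34% in these data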;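 also: 0% = IFN-gamma with DMSO and 100% = IFN-gamma with 300 µM nifuroxazide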
# STAT3 activator: increases IL-6 driven STAT3 reporter signal. U3A cells, IL-6 STAT3-luciferase reporter, luminescence; 100% = signal with IL-6 EC80 alone. activation (% of control), % at 5.6 µM. 190,000 compounds, 0.91% hits. AID 871;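 active = activation above the screen-wide mean of compound activation plus 3 SD, cut at about 130% in these data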;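 also: 0% = background luminescence of wells with medium and substrate only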
#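 Material: human U3A cells carrying STAT3-luciferase construct. Measured by: reporter luminescence signal. Timing: compound 1 h, then IL-6 6 h at 37 °C.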
# STAT1 act conf: STAT1 activation, confirmation assay. shares compounds with STAT1 activator. NIH 3T3 STAT1-luciferase reporter, IFN-gamma potentiation, luminescence; 100% = IFN-gamma EC80 alone, no compound. activation (% of control), % at 5.7 µM. 1,200 compounds, 97% hits;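 active = activation above a set limit carried over from the earlier primary STAT1 screen, cut at about 140% in these data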;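 also: simple ratio to median IFN-gamma plus DMSO wells so 0% means no light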
# NFkB act STAT1ct: counter-screen for STAT1 activators: NF-kappaB activation | 1,200 compounds, 43% hits | shares compounds with STAT1 activator | HEK293T NF-kB luciferase reporter, TNF-alpha stimulated, luminescence; 100% = TNF-alpha with vehicle only | activation (% of control), % at 5.7 µM;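 active = activation above the mean of solvent-only control wells plus 3 SD, set per campaign, cut at about 130% in these data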;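 also: TNF-alpha given at a submaximal dose yielding about 80% of full reporter signal; values are well signal over median control so 100% means no change and 0% no light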
# STAT3 act 2: counter-screen for STAT1 activators: human STAT3 activation. shares compounds with STAT1 activator. U3A cells STAT3-luciferase reporter, IL-6, luminescence; cells lack STAT1; 100 = IL-6 alone, no compound effect. activation (% of control), % at 5.7 µM. 1,200 compounds, 46% hits. AID 1316;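 active = activation above the solvent-only control well mean plus 3 SD, set per plate batch, cut at about 110% in these data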;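 also: 0% = no luminescence and 100% = median IL-6 plus DMSO wells; higher means more STAT3 reporter activation so hits are non-selective activators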
# Numbers without * were called inactive; / = not tested or not shown.
SMILES,FLuc inhib CS,STAT3 blocker,FLuc act counter,STAT1 activator,STAT1 inh,STAT3 activator,STAT1 act conf,NFkB act STAT1ct,STAT3 act 2
Cc1nn(-c2ccccc2)c(N)c1N=Nc1ccccc1,10.4,0.3,0.9,176.5*,-84.4,104.6,197.9*,139.8*,141.2*
Cc1cccc2nc(CSc3ccccc3C(=O)O)cn12,3.5,-10.1,1,98.6,1.5,104.5,/,/,/
Cc1[nH]n(-c2nc(-c3ccc(Cl)cc3)cs2)c(=O)c1N=Nc1ccc(O)cc1,7.8,22.9,0.9,81.8,18.6,82.6,/,/,/
Cc1ccc(SCCC(=O)OCC(=O)NCC2CCCCC2)cc1,-4.3,-1.0,1,101.0,-2.2,102.2,/,/,/
CCc1ccc(C(=O)CN2CCSC2=N)cc1,63.2*,10.8,0.4,159.3*,-63.1,90.0,209.4*,135.8*,95.4
Cc1ccc(/C=N/NC(=O)c2ccccn2)s1,75.0*,21.3,0.3,154.5*,-61.0,84.1,162.9*,114.6,95.8
CC1CCCN(Cc2nc(Cc3ccccc3Cl)no2)C1 (stereo not given),-4.8,1.0,1,104.1,-6.2,103.0,/,/,/
CCOC(=O)C1(S(=O)(=O)c2ccc(Cl)cc2)CCN(Cc2ccc(C)cc2)CC1,-5.2,-6.0,1.1,97.3,3.0,105.9,/,/,/
Cc1cc(N2CCN(C)CC2)ccc1NC(=O)c1c2c(nc3ccccc13)CCN(Cc1ccccc1)C2,-3.2,0.4,1,165.7*,-69.5,107.2,118.3,110.5,114.9*
CC(/C=C/c1ccco1)=N\NC(=O)COc1ccc(C)c(C)c1,5.2,-0.9,0.9,96.5,2.1,104.7,/,/,/
Cc1nc(N)sc1-c1csc(Nc2ccccn2)n1,4.2,-3.0,1,169.1*,-76.1,106.5,183.2*,131.2,129.1*
CSc1nc2ccc(NC(=O)c3ccc(Cl)s3)cc2s1,6.5,/,0.9,186.0*,-96.5,/,180.6*,140.3*,104.2
CN(C)c1ccc(NC(=O)C(=O)NCCOc2ccccc2)cc1,-5.8,-0.9,1.1,111.2,-13.9,102.8,/,/,/
Cn1ccsc1=NC(=O)c1ccc(Cl)cc1,20.0,-20.0,0.8,155.9*,-64.9,121.1,166.3*,129.6,118.4*
O=C(Nc1nc2ccccc2s1)c1ccc(Cl)s1,32.2,21.0,0.7,155.5*,-61.4,89.4,230.6*,141.1*,108.8
C/C(=N\Nc1nc2ccccc2s1)c1cccs1,60.9*,-14.4,0.4,164.5*,-65.0,109.3,248.9*,121.1,159.5*
C=CS(=O)(=O)c1ccc(Oc2ccc(S(=O)(=O)C=C)cc2)cc1,-1.6,40.2,1,323.2*,-245.9,67.5,188.9*,79.2,113.7*
Cc1nn(Cc2ccccc2)c(Cl)c1C(=O)NCc1ccc(C)n1C,-4.1,-2.0,1,100.9,-1.0,108.4,/,/,/
Oc1ccc(-c2csc(Nc3ncccn3)n2)c(O)c1,26.0,13.4,0.7,175.9*,-82.4,90.9,215.8*,144.4*,108.9
CCOc1ccc(C(=O)Nc2ccc(Cl)cn2)cc1Cl,4.6,17.0,1,157.6*,-63.0,87.4,187.6*,136.6*,99.0
O=C(CSc1ncccn1)N/N=C/c1ccccc1[N+](=O)[O-],-3.6,1.7,1,105.6,-6.1,102.8,/,/,/
